System: Plasmodium falciparum
Assay: Antiplasmodial activity against intraerythrocytic Plasmodium falciparum 3D7 infected in human erythrocytes in fresh RPMI-1640 culture medium assessed as parasite growth inhibition after 96 hrs by microscopic analysis in presence of pantetheinase
Type: functional, organism-based
Conditions: 3D7, 96 h
Summary of the method: (§1)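 3D7 parasites in erythrocytes, started mostly at ring stage, grown 96 h in freshly prepared Albumax-complete RPMI (pantetheinase active) with 1 μM pantothenic acid. IC50 from concentration-response. Mean ± SEM (or range/2) of at least two independent experiments, each in triplicate.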

Compound | IC50 [µM]
CCCCCNC(=O)CCCNC(=O)[C@H](O)C(C)(C)CO | 195
CCCCCNC(=O)CNC(=O)[C@H](O)C(C)(C)CO | 142
CCCCCCNC(=O)CNC(=O)[C@H](O)C(C)(C)CO | 104
CCSCCNC(=O)CNC(=O)[C@H](O)C(C)(C)CO | 200
CC(C)(CO)[C@@H](O)C(=O)NCCCC(=O)NCc1ccc(OC(F)(F)F)cc1 | > 200
CC(C)(CO)[C@@H](O)C(=O)NCCCC(=O)NCc1ccc2c(c1)OCO2 | 88
CC(C)(CO)[C@@H](O)C(=O)NCC(=O)NCc1cccc(C(F)(F)F)c1 | 177
CC(C)(CO)[C@@H](O)C(=O)NCC(=O)NCc1ccc2c(c1)OCO2 | > 200
CCCCCCNC(=O)CCCNC(=O)[C@H](O)C(C)(C)CO | 199
CC(C)(CO)[C@@H](O)C(=O)NCC(=O)NCc1ccccc1 | > 200
CCSCCNC(=O)CCCNC(=O)[C@H](O)C(C)(C)CO | 169
CC(C)(CO)[C@@H](O)C(=O)NCC(=O)NCc1ccc(OC(F)(F)F)cc1 | > 200
COc1ccc(CNC(=O)CCCNC(=O)[C@H](O)C(C)(C)CO)cc1 | > 200
CC(C)(CO)[C@@H](O)C(=O)NCC(=O)NCCc1ccccc1 | 135
CC(C)(CO)[C@@H](O)C(=O)NCCCC(=O)NCCc1ccccc1 | 139
CN(C)c1cccc2c(S(=O)(=O)NCCCCCNC(=O)CNC(=O)[C@H](O)C(C)(C)CO)cccc12 | 157
CC(C)(CO)[C@@H](O)C(=O)NCCCC(=O)NCc1ccccc1 | > 200
CC(C)(CO)[C@@H](O)C(=O)NCC(=O)NCc1ccc(C(F)(F)F)cc1 | 57
COc1ccc(CNC(=O)CNC(=O)[C@H](O)C(C)(C)CO)cc1 | 189
CC(C)(CO)[C@@H](O)C(=O)NCCCC(=O)NCC1CCCCC1 | > 200
COc1cccc(CNC(=O)CCCNC(=O)[C@H](O)C(C)(C)CO)c1 | > 200
CC(C)(CO)[C@@H](O)C(=O)NCC(=O)NCC1CC1 | 183

System: Plasmodium falciparum
Assay: Antiplasmodial activity against intraerythrocytic Plasmodium falciparum 3D7 infected in human erythrocytes in fresh RPMI-1640 culture medium assessed as parasite growth inhibition after 96 hrs by microscopic analysis
Type: functional, organism-based
Conditions: 3D7, 96 h
Summary of the method: as §1

Compound | IC50 [µM]
CCCCCNC(=O)CCCNC(=O)[C@H](O)C(C)(C)CO | 3.9
CC(C)CNC(=O)CCCNC(=O)[C@H](O)C(C)(C)CO | 11
CCCCCNC(=O)CNC(=O)[C@H](O)C(C)(C)CO | 7
CC(C)CNC(=O)CCNC(=O)[C@H](O)C(C)(C)CO | 200
CCCCNC(=O)CCCNC(=O)[C@H](O)C(C)(C)CO | 11
COc1ccc(CNC(=O)CCNC(=O)[C@H](O)C(C)(C)CO)cc1 | > 200
CCCCCCNC(=O)CNC(=O)[C@H](O)C(C)(C)CO | 4.7
CCSCCNC(=O)CNC(=O)[C@H](O)C(C)(C)CO | 10
CC(C)(CO)[C@@H](O)C(=O)NCCCC(=O)NCc1ccc(OC(F)(F)F)cc1 | 6.3
CC(C)(CO)[C@@H](O)C(=O)NCCCC(=O)NCc1ccc2c(c1)OCO2 | 2.4
CC(C)(CO)[C@@H](O)C(=O)NCC(=O)NCc1cccc(C(F)(F)F)c1 | 89
CC(C)(CO)[C@@H](O)C(=O)NCC(=O)NCc1ccc2c(c1)OCO2 | 53
CCCCCCNC(=O)CCCNC(=O)[C@H](O)C(C)(C)CO | 8
CC(C)CCNC(=O)CCNC(=O)[C@H](O)C(C)(C)CO | > 200
CCCCNC(=O)CNC(=O)[C@H](O)C(C)(C)CO | 5.3
CC(C)(CO)[C@@H](O)C(=O)NCCC(=O)NCc1ccc2c(c1)OCO2 | 144
CCCNC(=O)CNC(=O)[C@H](O)C(C)(C)CO | 13
CC(C)(CO)[C@@H](O)C(=O)NCC(=O)NCc1ccccc1 | 122
CCSCCNC(=O)CCCNC(=O)[C@H](O)C(C)(C)CO | 2
CC(C)(CO)[C@@H](O)C(=O)NCC(=O)NCc1ccc(OC(F)(F)F)cc1 | 71
COc1ccc(CNC(=O)CCCNC(=O)[C@H](O)C(C)(C)CO)cc1 | 9.5
CC(C)(CO)[C@@H](O)C(=O)NCC(=O)NCCc1ccccc1 | 3.4
CC(C)(CO)[C@@H](O)C(=O)NCCCC(=O)NCCc1ccccc1 | 2.1
CN(C)c1cccc2c(S(=O)(=O)NCCCCCNC(=O)CNC(=O)[C@H](O)C(C)(C)CO)cccc12 | 155
CC(C)(CO)[C@@H](O)C(=O)NCCCC(=O)NCc1ccccc1 | 6.1
CC(C)(CO)[C@@H](O)C(=O)NCC(=O)NCc1ccc(C(F)(F)F)cc1 | 48
COc1ccc(CNC(=O)CNC(=O)[C@H](O)C(C)(C)CO)cc1 | 26
CC(C)(CO)[C@@H](O)C(=O)NCCCC(=O)NCC1CCCCC1 | 2.1
COc1cccc(CNC(=O)CCCNC(=O)[C@H](O)C(C)(C)CO)c1 | 21
CC(C)(CO)[C@@H](O)C(=O)NCC(=O)NCC1CC1 | 6.4

System: Plasmodium falciparum
Assay: Antiplasmodial activity against intraerythrocytic Plasmodium falciparum 3D7 infected in human erythrocytes in heat treated RPMI-1640 culture medium assessed as parasite growth inhibition after 96 hrs by microscopic analysis
Type: functional, organism-based
Conditions: 3D7, 96 h
Summary of the method: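 3D7 ring-stage-initiated cultures in erythrocytes, grown 96 h in aged Albumax-complete RPMI. The medium was heat-treated for a prolonged time to reduce pantetheinase activity and held 1 μM pantothenic acid. IC50 from concentration-response. Mean ± SEM (or range/2) of at least two independent experiments, each in triplicate.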

Compound | IC50 [µM]
CCCCCNC(=O)CCCNC(=O)[C@H](O)C(C)(C)CO | 2.2
CCCCCNC(=O)CNC(=O)[C@H](O)C(C)(C)CO | 14
CC(C)CNC(=O)CCNC(=O)[C@H](O)C(C)(C)CO | 1.1
COc1ccc(CNC(=O)CCNC(=O)[C@H](O)C(C)(C)CO)cc1 | > 200
CCCCCCNC(=O)CNC(=O)[C@H](O)C(C)(C)CO | 7.9
CCSCCNC(=O)CNC(=O)[C@H](O)C(C)(C)CO | 11
CC(C)(CO)[C@@H](O)C(=O)NCCCC(=O)NCc1ccc(OC(F)(F)F)cc1 | 4.9
CC(C)(CO)[C@@H](O)C(=O)NCC(=O)NCc1cccc(C(F)(F)F)c1 | 116
CCCCCCNC(=O)CCCNC(=O)[C@H](O)C(C)(C)CO | 14
CC(C)(CO)[C@@H](O)C(=O)NCC(=O)NCc1ccccc1 | 127
CCSCCNC(=O)CCCNC(=O)[C@H](O)C(C)(C)CO | 1.9
CC(C)(CO)[C@@H](O)C(=O)NCC(=O)NCc1ccc(OC(F)(F)F)cc1 | 64
COc1ccc(CNC(=O)CCCNC(=O)[C@H](O)C(C)(C)CO)cc1 | 10
CC(C)(CO)[C@@H](O)C(=O)NCCCC(=O)NCc1ccccc1 | 4.7
CC(C)(CO)[C@@H](O)C(=O)NCC(=O)NCc1ccc(C(F)(F)F)cc1 | 45
COc1ccc(CNC(=O)CNC(=O)[C@H](O)C(C)(C)CO)cc1 | 71
CC(C)(CO)[C@@H](O)C(=O)NCCCC(=O)NCC1CCCCC1 | 3.3
COc1cccc(CNC(=O)CCCNC(=O)[C@H](O)C(C)(C)CO)c1 | 22

System: pantetheinase
Assay: Drug metabolism of the compound assessed as compound hydrolysis at 200 uM after 10 mins by fluorescence assay in presence of recombinant human pantetheinase
Type: physicochemical
Conditions: read-out: Drug metabolism

metabolised at 10 min, 200 µM [%] | Compound
5 | CCCCCNC(=O)CCCNC(=O)[C@H](O)C(C)(C)CO
25 | CCCCNC(=O)CCCNC(=O)[C@H](O)C(C)(C)CO
5 | CC(C)(CO)[C@@H](O)C(=O)NCCCC(=O)NCc1ccc2c(c1)OCO2
5 | CC(C)(CO)[C@@H](O)C(=O)NCC(=O)NCc1cccc(C(F)(F)F)c1
5 | CC(C)(CO)[C@@H](O)C(=O)NCC(=O)NCc1ccc2c(c1)OCO2
5 | CCCCCCNC(=O)CCCNC(=O)[C@H](O)C(C)(C)CO
25 | CCCCNC(=O)CNC(=O)[C@H](O)C(C)(C)CO
5 | CC(C)(CO)[C@@H](O)C(=O)NCC(=O)NCc1ccccc1
5 | CCSCCNC(=O)CCCNC(=O)[C@H](O)C(C)(C)CO
5 | CC(C)(CO)[C@@H](O)C(=O)NCC(=O)NCc1ccc(OC(F)(F)F)cc1
5 | COc1ccc(CNC(=O)CCCNC(=O)[C@H](O)C(C)(C)CO)cc1
5 | CC(C)(CO)[C@@H](O)C(=O)NCC(=O)NCCc1ccccc1
5 | CN(C)c1cccc2c(S(=O)(=O)NCCCCCNC(=O)CNC(=O)[C@H](O)C(C)(C)CO)cccc12
5 | CC(C)(CO)[C@@H](O)C(=O)NCCCC(=O)NCc1ccccc1

More lines, now with the values behind:

Compound | metabolised at 10 min, 200 µM [%]
CC(C)CNC(=O)CCCNC(=O)[C@H](O)C(C)(C)CO | 5
CCCCCNC(=O)CNC(=O)[C@H](O)C(C)(C)CO | 5
CCCCCCNC(=O)CNC(=O)[C@H](O)C(C)(C)CO | 5
CCSCCNC(=O)CNC(=O)[C@H](O)C(C)(C)CO | 5
CC(C)(CO)[C@@H](O)C(=O)NCCCC(=O)NCc1ccc(OC(F)(F)F)cc1 | 5
CCCNC(=O)CNC(=O)[C@H](O)C(C)(C)CO | 5
CC(C)(CO)[C@@H](O)C(=O)NCCCC(=O)NCCc1ccccc1 | 5
CC(C)(CO)[C@@H](O)C(=O)NCC(=O)NCc1ccc(C(F)(F)F)cc1 | 5
COc1ccc(CNC(=O)CNC(=O)[C@H](O)C(C)(C)CO)cc1 | 5
CC(C)(CO)[C@@H](O)C(=O)NCCCC(=O)NCC1CCCCC1 | 5
COc1cccc(CNC(=O)CCCNC(=O)[C@H](O)C(C)(C)CO)c1 | 5
CC(C)(CO)[C@@H](O)C(=O)NCC(=O)NCC1CC1 | 5

System: Jurkat
Assay: Cytotoxicity against human Jurkat cells after 96 hrs by SYBR green assay in presence of pantothenic acid
Type: cell-based
Conditions: not given
Summary of the method: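 Human leukemic T-cell line grown 96 h in medium with 1 μM pantothenic acid. IC50 from concentration-response profiles. Means ± SEM of three independent experiments performed in triplicate.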

Compound | IC50 [µM]
CCCCCNC(=O)CCCNC(=O)[C@H](O)C(C)(C)CO | 192
CCCCCCNC(=O)CNC(=O)[C@H](O)C(C)(C)CO | 126
CC(C)(CO)[C@@H](O)C(=O)NCCCC(=O)NCc1ccc2c(c1)OCO2 | 23
CCSCCNC(=O)CCCNC(=O)[C@H](O)C(C)(C)CO | > 200
CC(C)(CO)[C@@H](O)C(=O)NCC(=O)NCCc1ccccc1 | 53
CC(C)(CO)[C@@H](O)C(=O)NCCCC(=O)NCCc1ccccc1 | 99
CC(C)(CO)[C@@H](O)C(=O)NCCCC(=O)NCC1CCCCC1 | 113

System: not listed separately
Assay: Selectivity index, ratio of IC50 for human Jurkat cells to IC50 for intraerythrocytic Plasmodium falciparum 3D7 infected in human erythrocytes in fresh RPMI-1640 culture medium
Type: toxicity, cell-based
Conditions: read-out: Ratio IC50

Compound | selectivity ratio
CCCCCNC(=O)CCCNC(=O)[C@H](O)C(C)(C)CO | 49
CCCCCCNC(=O)CNC(=O)[C@H](O)C(C)(C)CO | 27
CC(C)(CO)[C@@H](O)C(=O)NCCCC(=O)NCc1ccc2c(c1)OCO2 | 9
CCSCCNC(=O)CCCNC(=O)[C@H](O)C(C)(C)CO | > 100
CC(C)(CO)[C@@H](O)C(=O)NCC(=O)NCCc1ccccc1 | 16
CC(C)(CO)[C@@H](O)C(=O)NCCCC(=O)NCCc1ccccc1 | 47
CC(C)(CO)[C@@H](O)C(=O)NCCCC(=O)NCC1CCCCC1 | 54

From ChEMBL document CHEMBL2407032, “Structural modification of pantothenamides counteracts degradation by pantetheinase and improves antiplasmodial activity” (ACS Med Chem Lett, 2013)
